Results from ChEMBL document CHEMBL1155848 (J Med Chem, 2008).
pIC50: −log10 of the molar value.

Assays:
[1] = target: Cytochrome P450 2D6 (Homo sapiens, UniProt P10635); test: Inhibition of human recombinant CYP2D6; type: ADME
How it was run: (§1)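 Recombinant human CYP450 microsomal protein (0.1 mg/mL) with substrate in 50 mM potassium phosphate, pH 7.4. Compound (range of concentrations, methanol) preincubated 10 min at 37 °C. Reaction started with an NADPH-generating system. Fluorescent metabolite formation followed over 10 min. Rates converted to percent of mean control; IC50 from the slope of the plot. Miconazole included as positive control.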

[2] = target: T1, Cytochrome P450 3A4 (Homo sapiens, UniProt P08684); test: Inhibition of human recombinant CYP3A4 using 7-benzyloxyquinoline substrate; type: ADME
T1 sequence (P08684 whole entry): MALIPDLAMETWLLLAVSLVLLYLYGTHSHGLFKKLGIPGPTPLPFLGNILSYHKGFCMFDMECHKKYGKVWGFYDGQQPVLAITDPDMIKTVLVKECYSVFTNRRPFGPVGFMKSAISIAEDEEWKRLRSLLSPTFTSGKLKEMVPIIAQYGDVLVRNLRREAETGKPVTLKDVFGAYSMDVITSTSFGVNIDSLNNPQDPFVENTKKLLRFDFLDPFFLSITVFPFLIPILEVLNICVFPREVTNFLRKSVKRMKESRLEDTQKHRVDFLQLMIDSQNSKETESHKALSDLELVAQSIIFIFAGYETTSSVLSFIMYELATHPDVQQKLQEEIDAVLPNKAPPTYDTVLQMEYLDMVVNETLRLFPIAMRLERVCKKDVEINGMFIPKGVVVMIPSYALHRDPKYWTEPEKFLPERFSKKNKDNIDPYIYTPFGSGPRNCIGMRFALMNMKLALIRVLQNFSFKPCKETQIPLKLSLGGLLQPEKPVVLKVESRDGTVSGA
How it was run: (§2)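 Recombinant human CYP450 microsomal protein (0.1 mg/mL) with substrate and a concentration range of compound (dissolved in methanol), preincubated 10 min at 37 °C in 50 mM potassium phosphate pH 7.4. Reaction started with an NADPH-generating system. Fluorescent metabolite formation followed over 10 min. Rates converted to percent of mean control rate, and IC50 derived from the plot. Miconazole served as positive control.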

[3] = target: T1, Cytochrome P450 3A4; test: Inhibition of human recombinant CYP3A4 using diethoxyfluorescein substrate; type: ADME; how it was run: as §2
[4] = target: Cytochrome P450 2C9 (Homo sapiens, UniProt P11712); test: Inhibition of human recombinant CYP2C9; type: ADME
Sequence of Cytochrome P450 2C9 (P11712 whole entry): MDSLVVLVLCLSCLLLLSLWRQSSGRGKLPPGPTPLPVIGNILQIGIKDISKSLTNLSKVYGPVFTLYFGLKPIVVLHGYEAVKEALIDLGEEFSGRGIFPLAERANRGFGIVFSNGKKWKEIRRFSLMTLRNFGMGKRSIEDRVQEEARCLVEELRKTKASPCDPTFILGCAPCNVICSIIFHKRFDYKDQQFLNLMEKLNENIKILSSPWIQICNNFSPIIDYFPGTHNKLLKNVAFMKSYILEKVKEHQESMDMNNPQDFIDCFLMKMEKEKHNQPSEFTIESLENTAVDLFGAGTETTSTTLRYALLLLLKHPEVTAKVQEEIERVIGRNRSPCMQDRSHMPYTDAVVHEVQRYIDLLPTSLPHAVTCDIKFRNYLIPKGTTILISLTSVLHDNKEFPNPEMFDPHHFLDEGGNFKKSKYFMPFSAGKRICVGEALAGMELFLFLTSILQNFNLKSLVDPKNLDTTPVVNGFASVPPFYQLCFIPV

[5] = target: Cytochrome P450 2C19 (Homo sapiens, UniProt P33261); test: Inhibition of human recombinant CYP2C19; type: ADME; how it was run: as §1
Sequence of Cytochrome P450 2C19 (P33261 whole entry): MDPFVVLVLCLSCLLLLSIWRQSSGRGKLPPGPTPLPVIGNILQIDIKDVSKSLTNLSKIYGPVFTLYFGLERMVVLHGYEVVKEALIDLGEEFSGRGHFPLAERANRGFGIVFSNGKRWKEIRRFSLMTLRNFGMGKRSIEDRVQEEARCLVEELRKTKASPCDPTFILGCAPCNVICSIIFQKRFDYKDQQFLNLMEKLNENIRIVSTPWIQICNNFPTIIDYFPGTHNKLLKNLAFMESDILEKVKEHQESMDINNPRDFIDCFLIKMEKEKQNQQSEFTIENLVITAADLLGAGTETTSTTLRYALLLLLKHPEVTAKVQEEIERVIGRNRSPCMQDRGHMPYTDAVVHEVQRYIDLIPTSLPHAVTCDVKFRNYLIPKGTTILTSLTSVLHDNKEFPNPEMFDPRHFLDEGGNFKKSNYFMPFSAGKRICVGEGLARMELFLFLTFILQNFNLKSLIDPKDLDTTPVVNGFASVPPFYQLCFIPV

[6] = test system: HUVEC; test: Inhibition of VEGF-induced HUVEC proliferation by BrdU incorporation method after 72 hrs; type: functional, cell-based; conditions: Homo sapiens
How it was run: (§3)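 HUVEC seeded in 5% FBS medium on type 1 collagen, held overnight at 37 °C, 5% CO2. Inhibitor at various concentrations added in serum-free medium. After 30 min, VEGF (10 ng/mL) or bFGF (0.3 ng/mL) added. Cells incubated a further 72 h, with BrdU (10 µM) present for the last 18–24 h. Incorporation read by ELISA; IC50 from fit of y = Vmax(1 − x/(K + x)).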

[7] = target: T2, Vascular endothelial growth factor receptor 2 (Homo sapiens, UniProt P35968); test: Inhibition of VEGFR2
T2 sequence (P35968 whole entry): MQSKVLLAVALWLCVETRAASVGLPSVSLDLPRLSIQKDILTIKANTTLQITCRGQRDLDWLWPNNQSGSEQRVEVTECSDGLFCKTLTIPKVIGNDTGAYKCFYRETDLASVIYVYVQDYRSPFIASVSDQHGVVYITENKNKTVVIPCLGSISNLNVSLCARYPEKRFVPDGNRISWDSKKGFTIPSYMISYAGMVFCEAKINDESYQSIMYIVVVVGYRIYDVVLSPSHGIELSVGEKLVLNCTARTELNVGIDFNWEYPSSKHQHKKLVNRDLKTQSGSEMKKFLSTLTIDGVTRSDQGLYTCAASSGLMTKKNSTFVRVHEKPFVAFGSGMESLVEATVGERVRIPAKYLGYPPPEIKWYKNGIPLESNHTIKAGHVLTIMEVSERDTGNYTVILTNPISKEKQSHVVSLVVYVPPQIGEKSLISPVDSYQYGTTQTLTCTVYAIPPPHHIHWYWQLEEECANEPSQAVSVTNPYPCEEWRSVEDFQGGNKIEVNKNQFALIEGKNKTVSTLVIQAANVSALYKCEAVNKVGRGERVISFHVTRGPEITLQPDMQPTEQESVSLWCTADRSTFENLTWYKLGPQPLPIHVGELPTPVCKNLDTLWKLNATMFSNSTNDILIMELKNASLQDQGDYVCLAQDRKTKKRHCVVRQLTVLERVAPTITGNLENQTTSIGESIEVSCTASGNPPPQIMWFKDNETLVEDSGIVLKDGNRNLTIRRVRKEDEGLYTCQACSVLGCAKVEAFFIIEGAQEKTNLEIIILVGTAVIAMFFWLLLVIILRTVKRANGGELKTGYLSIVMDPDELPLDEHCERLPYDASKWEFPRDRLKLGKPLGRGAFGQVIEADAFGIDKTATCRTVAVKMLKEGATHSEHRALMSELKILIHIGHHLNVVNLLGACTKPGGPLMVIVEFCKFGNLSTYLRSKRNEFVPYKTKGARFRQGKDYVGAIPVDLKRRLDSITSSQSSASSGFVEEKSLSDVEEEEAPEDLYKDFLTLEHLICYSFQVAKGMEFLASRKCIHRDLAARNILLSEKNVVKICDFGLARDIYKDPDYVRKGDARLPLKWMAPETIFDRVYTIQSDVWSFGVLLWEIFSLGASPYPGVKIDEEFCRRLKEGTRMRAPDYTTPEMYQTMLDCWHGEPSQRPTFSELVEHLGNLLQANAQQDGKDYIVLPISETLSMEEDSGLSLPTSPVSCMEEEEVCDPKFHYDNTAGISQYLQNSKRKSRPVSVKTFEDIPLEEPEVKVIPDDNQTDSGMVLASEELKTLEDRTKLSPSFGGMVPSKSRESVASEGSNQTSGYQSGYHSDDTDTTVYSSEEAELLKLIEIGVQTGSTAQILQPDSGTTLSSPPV

[8] = test system: HUVEC; test: Inhibition of VEGF-induced HUVEC proliferation; type: functional, cell-based; conditions: Homo sapiens; how it was run: as §3
[9] = test system: HUVEC; test: Inhibition of basic-fibroblast growth factor-induced HUVEC proliferation; type: functional, cell-based; conditions: Homo sapiens; how it was run: as §3
[10] = Oral bioavailability in rat at 10 mg/kg; type: ADME, organism-based; conditions: in vivo
[11] = Clearance in rat at 10 mg/kg; type: ADME, organism-based; set-up: dose 10 mg/kg; conditions: in vivo
[12] = target: T2, Vascular endothelial growth factor receptor 2; test: Inhibition of human recombinant VEGFR2
[13] = Clearance in dog at 1 mg/kg; type: ADME, organism-based, Canis lupus familiaris; set-up: dose 1 mg/kg; conditions: in vivo
[14] = Antitumor activity against human A375P cells xenografted in mouse assessed as inhibition of tumor growth at 30 mg/kg, po relative to control; type: functional
[15] = test system: Mus musculus; test: Inhibition of angiogenesis in Swiss Nu/Nu mouse assessed as hemoglobin content at 30 mg/kg, po by bFGF/matrigel plug assay; type: functional
[16] = Antitumor activity against human A375P cells xenografted in mouse assessed as inhibition of tumor growth at 10 mg/kg, po relative to control; type: functional
[17] = Clearance in monkey at 5 mg/kg; type: ADME, organism-based, Macaca mulatta; set-up: dose 5 mg/kg; conditions: rhesus monkey, in vivo
[18] = Antitumor activity against human A375P cells xenografted in mouse assessed as inhibition of tumor growth at 100 mg/kg, po relative to control; type: functional
[19] = Protein binding in mouse plasma by equilibrium dialysis; type: ADME, cell-free; conditions: read-out: PPB
[20] = AUC (0 to infinity) in mouse at 100 mg/kg, po; type: ADME, organism-based; set-up: time infinity, dose 100 mg/kg, route oral; conditions: plasma
[21] = Plasma concentration in mouse at 30 mg/kg, po after 12 hrs; type: ADME, organism-based; set-up: dose 30 mg/kg, route oral
[22] = test system: HN5; test: Antitumor activity against human HN5 cells xenografted in mouse assessed as inhibition of tumor growth at 30 mg/kg, po relative to control; type: functional
[23] = AUC (0 to infinity) in mouse at 10 mg/kg, po; type: ADME, organism-based; set-up: time infinity, dose 10 mg/kg, route oral; conditions: plasma
[24] = test system: HT-29; test: Antitumor activity against human HT29 cells xenografted in mouse assessed as inhibition of tumor growth at 10 mg/kg, po relative to control; type: functional
[25] = Oral bioavailability in monkey at 5 mg/kg; type: ADME, organism-based, Macaca mulatta; conditions: rhesus monkey, in vivo
[26] = Oral bioavailability in dog at 1 mg/kg; type: ADME, organism-based, Canis lupus familiaris; conditions: in vivo
[27] = test system: HN5; test: Antitumor activity against human HN5 cells xenografted in mouse assessed as inhibition of tumor growth at 10 mg/kg, po relative to control; type: functional
[28] = test system: HT-29; test: Antitumor activity against human HT29 cells xenografted in mouse assessed as inhibition of tumor growth at 100 mg/kg, po relative to control; type: functional
[29] = test system: Mus musculus; test: Inhibition of angiogenesis in Swiss Nu/Nu mouse assessed as hemoglobin content at 10 mg/kg, po by bFGF/matrigel plug assay; type: functional
[30] = test system: HT-29; test: Antitumor activity against human HT29 cells xenografted in mouse assessed as inhibition of tumor growth at 30 mg/kg, po relative to control; type: functional
[31] = test system: HN5; test: Antitumor activity against human HN5 cells xenografted in mouse assessed as inhibition of tumor growth at 100 mg/kg, po relative to control; type: functional
[32] = test system: Mus musculus; test: Inhibition of angiogenesis in Swiss Nu/Nu mouse assessed as hemoglobin content at 100 mg/kg, po by bFGF/matrigel plug assay; type: functional
[33] = Plasma concentration in mouse at 100 mg/kg, po after 12 hrs; type: ADME, organism-based; set-up: dose 100 mg/kg, route oral
[34] = Plasma concentration in mouse at 10 mg/kg, po after 12 hrs; type: ADME, organism-based; set-up: dose 10 mg/kg, route oral
[35] = AUC (0 to infinity) in mouse at 30 mg/kg, po; type: ADME, organism-based; set-up: dose 30 mg/kg, route oral, time infinity; conditions: plasma

Sequence of Cytochrome P450 2D6 (P10635 whole entry): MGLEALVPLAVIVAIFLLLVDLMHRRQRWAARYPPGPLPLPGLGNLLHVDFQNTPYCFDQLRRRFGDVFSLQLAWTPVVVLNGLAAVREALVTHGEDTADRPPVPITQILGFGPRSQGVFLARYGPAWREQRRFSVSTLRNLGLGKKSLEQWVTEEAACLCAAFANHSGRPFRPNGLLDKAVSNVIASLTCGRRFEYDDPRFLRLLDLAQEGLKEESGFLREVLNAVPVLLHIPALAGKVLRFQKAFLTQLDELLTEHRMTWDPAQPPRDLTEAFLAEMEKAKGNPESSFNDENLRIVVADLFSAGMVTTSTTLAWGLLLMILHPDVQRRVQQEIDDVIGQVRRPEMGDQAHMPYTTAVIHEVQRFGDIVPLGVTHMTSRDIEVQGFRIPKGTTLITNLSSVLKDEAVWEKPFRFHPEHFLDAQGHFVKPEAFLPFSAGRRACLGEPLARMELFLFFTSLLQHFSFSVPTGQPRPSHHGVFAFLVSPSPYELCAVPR

Cc1c2ccc(N(C)c3ccnc(Nc4cccc(S(N)(=O)=O)c4)n3)cc2nn1C
pIC50 [1]: 4.80
pIC50 [2]: 4.51
pIC50 [3]: 4.80
pIC50 [4]: 5.85
pIC50 [5]: 4.70
pIC50 [6]: 7.64

Cc1ccc(Nc2ccnc(Nc3cccc(Br)c3)n2)cc1O
pIC50 [7]: 8.20
pIC50 [8]: 6.27
pIC50 [9]: 5.46

Fc1cnc(Nc2cccc(Br)c2)nc1Nc1cccc(Br)c1
pIC50 [7]: 6.40

CCS(=O)(=O)c1ccc(OC)c(Nc2nccc(N(C)c3ccc4c(C)n[nH]c4c3)n2)c1
bioavailability [10]: 65%
clearance [11]: 0.6 L/h/kg

Cc1c2ccc(N(C)c3ccnc(Nc4cccc(S(N)(=O)=O)c4)n3)cc2nn1Cc1ccccc1
pIC50 [1]: 4.18
pIC50 [2]: 4.10
pIC50 [3]: 4.13
pIC50 [4]: 6.30
pIC50 [5]: 5.85
pIC50 [6]: 4.96

Cc1nc2cc(N(C)c3ccnc(Nc4cccc(S(N)(=O)=O)c4)n3)ccc2n1C
pIC50 [1]: 4.48
pIC50 [2]: 4.35
pIC50 [3]: 4.57
pIC50 [4]: 5.05
pIC50 [5]: 4.48
pIC50 [6]: 5.85

Cc1n[nH]c2cc(N(C)c3ccnc(Nc4cccc(S(N)(=O)=O)c4)n3)ccc12
pIC50 [1]: 5.32
pIC50 [2]: 4.80
pIC50 [3]: 5.12
pIC50 [4]: 6.15
pIC50 [5]: 5.14
pIC50 [6]: 7.03

CN(c1ccc2cn(C)nc2c1)c1ccnc(Nc2cccc(S(N)(=O)=O)c2)n1
pIC50 [1]: 4.74
pIC50 [2]: 5.41
pIC50 [3]: 5.33
pIC50 [4]: 5.54
pIC50 [5]: 5.04
pIC50 [6]: 6.96

COc1cc2ncnc(Nc3ccc(C)c(O)c3)c2cc1OC
pIC50 [12]: 9.22

Cc1nc2ccc(N(C)c3ccnc(Nc4cccc(S(N)(=O)=O)c4)n3)cc2n1C
pIC50 [1]: 4.60
pIC50 [2]: 5.77
pIC50 [3]: 4.59
pIC50 [4]: 4.82
pIC50 [5]: 4.59
pIC50 [6]: 5.55

COc1cc2ncnc(Nc3ccc4c(C)n[nH]c4c3)c2cc1OC
pIC50 [7]: 8.77

CCS(=O)(=O)c1ccc(OC)c(Nc2nccc(Nc3ccc4c(C)n[nH]c4c3)n2)c1
pIC50 [8]: 6.89
bioavailability [10]: 28%
clearance [11]: 2.4 L/h/kg
pIC50 [9]: 4.89

COc1cc(Nc2nccc(Nc3ccc4c(C)n[nH]c4c3)n2)cc(OC)c1OC [GW612286X]
pIC50 [8]: 6.74
bioavailability [10]: 85%
clearance [11]: 0.96 L/h/kg

Cc1nn(C)c2cc(N(C)c3ccnc(Nc4cccc(S(N)(=O)=O)c4)n3)ccc12 [GW770220A]
pIC50 [1]: 5.20
pIC50 [2]: 5.77
pIC50 [3]: 4.89
pIC50 [4]: 6.00
pIC50 [5]: 5.03
pIC50 [6]: 5.85

Cc1ccc(Nc2nccc(N(C)c3ccc4c(C)n(C)nc4c3)n2)cc1S(N)(=O)=O [PAZOPANIB]
clearance [13]: 0.084 L/h/kg
inhibition in vivo at 30 mg/kg [14]: 35%
inhibition in vivo at 30 mg/kg [15]: 57%
inhibition in vivo at 10 mg/kg [16]: 16%
clearance [17]: 0.084 L/h/kg
inhibition in vivo at 100 mg/kg [18]: 55%
fraction unbound [19]: < 0.001
AUC(0-inf) [20]: 1140 µg·h/mL
concentration at 12 h [21]: 24.8 µg/mL
inhibition in vivo at 30 mg/kg [22]: 102%
AUC(0-inf) [23]: 220 µg·h/mL
inhibition in vivo at 10 mg/kg [24]: 32%
bioavailability [25]: 65%
bioavailability [26]: 47%
inhibition in vivo at 10 mg/kg [27]: 99%
inhibition in vivo at 100 mg/kg [28]: 69%
inhibition in vivo at 10 mg/kg [29]: 0%
bioavailability [10]: 72%
inhibition in vivo at 30 mg/kg [30]: 59%
inhibition in vivo at 100 mg/kg [31]: 110%
inhibition in vivo at 100 mg/kg [32]: 83%
clearance [11]: 0.084 L/h/kg
concentration at 12 h [33]: 38.5 µg/mL
concentration at 12 h [34]: 6.32 µg/mL
AUC(0-inf) [35]: 657 µg·h/mL

COc1cc2/c(=N/c3ccc(Br)cc3F)nc[nH]c2cc1OCC1CCN(C)CC1 [VANDETANIB]
pIC50 [8]: 6.40
